Results on six molecules are retold here after ChEMBL document CHEMBL4265907, “Design, synthesis and pharmacological evaluation of N4,N6-disubstituted pyrimidine-4,6-diamine derivatives as potent EGFR inhibitors in non-small cell lung cancer” (Eur J Med Chem, 2018).

The structures appear in SMILES notation. The source made the active and inactive calls. The rule behind the calls is not given here. Where only a bound is given, the exact number is not on record here.

In data set [1] the target is T1, Epidermal growth factor receptor (Homo sapiens, UniProt P00533). Description: Inhibition of N-terminal GST-tagged wild type human EGFR cytoplasmic domain (669 to 1210 residues) expressed in baculovirus expression system using FAM-labeled peptide as substrate after 10 mins by mobility shift assay.
Data set [2] deals with Epidermal growth factor receptor (Homo sapiens, UniProt P00533, DEL747/DEL747-750). Briefly: Inhibition of N-terminal GST-tagged human EGFR del 747-750 mutant cytoplasmic domain expressed in baculovirus expression system using FAM-labeled peptide as substrate after 10 mins by mobility shift assay.
The subject of data set [3] is NCI-H3255. Description: Antiproliferative activity against human H3255 cells after 72 hrs by MTT assay. Format: functional, cell-based. As to conditions: NCI-H3255, 72 h. The gist of the method: (§1)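 Cells seeded at 3000/well in growth medium with 10% FBS and left overnight. Treated in triplicate for 72 h at nine concentrations (0.458 to 30,000 nM), with DMSO-only controls. MTT (5 mg/mL) added for the last 4 h, formazan dissolved in DMSO, absorbance read at 490 nm. IC50 from non-linear sigmoidal dose-response fit.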

Data set [4] has as its system A-431. Description: Antiproliferative activity against human A431 cells after 72 hrs by MTT assay. The data set is classed as functional, cell-based. The conditions noted are these: A-431, 72 h. An outline of the steps:
as §1

Data set [5] deals with HCC827. Briefly: Antiproliferative activity against human HCC827 cells after 72 hrs by MTT assay. Format: functional, cell-based. The conditions noted are these: HCC827, 72 h. An outline of the steps: as §1
The test system of data set [6] is NCI-H1975. Description: Antiproliferative activity against human NCI-H1975 cells after 72 hrs by MTT assay. The data set is classed as functional, cell-based. The conditions noted are these: NCI-H1975, 72 h. The gist of the method: as §1
Data set [7] concerns PC-9. Briefly: Antiproliferative activity against human PC9 cells after 72 hrs by MTT assay. The data set is classed as functional, cell-based. The conditions noted are these: PC-9, 72 h. The gist of the method: as §1
For data set [8], the target named is T1, Epidermal growth factor receptor. Briefly: Inhibition of EGFR in human H1975 cells assessed as decrease in EGF-induced AKT phosphorylation by Western blot method. The data set is classed as cell-based. An outline of the steps:
(§2)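 Cell lysates prepared in protein lysis buffer and cleared at 12,000 g for 10 min at 4 °C. 50 μg protein per lane was run on a gel, transferred to PVDF and immunoblotted, with GAPDH as the loading control.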

Data set [9] shares this target. Description: Inhibition of EGF-induced EGFR autophosphorylation at Y1068 residues in human H1975 cells by Western blot method. Format: cell-based. An outline of the steps: as §2
Data set [10] has as its system NCI-H3255. Briefly: Induction of apoptosis in human H3255 cells assessed as viable cells at 500 nM after 48 hrs by Annexin V-FITC/PI staining based flow cytometry (reference value: 87.9%). Format: functional. As to conditions: NCI-H3255, 48 h, read-out: Activity.
Data set [11] deals with NCI-H3255. Briefly: Induction of apoptosis in human H3255 cells assessed as early apoptotic cells at 1000 nM after 48 hrs by Annexin V-FITC/PI staining based flow cytometry (reference value: 3.22%). Format: functional.
Data set [12] has as its system NCI-H3255. Briefly: Induction of apoptosis in human H3255 cells assessed as late apoptotic cells at 1000 nM after 48 hrs by Annexin V-FITC/PI staining based flow cytometry (reference value: 1.77%). Format: functional.
For data set [13], the system named is NCI-H3255. Description: Induction of apoptosis in human H3255 cells assessed as necrotic cells at 1000 nM after 48 hrs by Annexin V-FITC/PI staining based flow cytometry (reference value: 7.06%). Format: functional.
The test system of data set [14] is A-431. Description: Induction of apoptosis in human A431 cells assessed as late apoptotic cells at 1000 nM after 48 hrs by Annexin V-FITC/PI staining based flow cytometry (reference value: 2.11%). The data set is classed as functional.
Data set [15] concerns HCC827. Description: Induction of apoptosis in human HCC827 cells assessed as viable cells at 250 nM after 48 hrs by Annexin V-FITC/PI staining based flow cytometry (reference value: 94.6%). Format: functional. The conditions noted are these: HCC827, 48 h, read-out: Activity.
Data set [16] concerns HCC827. Briefly: Induction of apoptosis in human HCC827 cells assessed as viable cells at 500 nM after 48 hrs by Annexin V-FITC/PI staining based flow cytometry (reference value: 94.6%). The conditions noted are these: HCC827, 48 h, read-out: Activity. The data set is classed as functional.
The subject of data set [17] is HCC827. Description: Induction of apoptosis in human HCC827 cells assessed as late apoptotic cells at 1000 nM after 48 hrs by Annexin V-FITC/PI staining based flow cytometry (reference value: 1.15%). Format: functional.
In data set [18] the test system is HCC827. Briefly: Induction of apoptosis in human HCC827 cells assessed as necrotic cells at 1000 nM after 48 hrs by Annexin V-FITC/PI staining based flow cytometry (reference value: 1.41%). Format: functional.
The test system of data set [19] is NCI-H1975. Briefly: Induction of apoptosis in human NCI-H1975 cells assessed as viable cells at 500 nM after 48 hrs by Annexin V-FITC/PI staining based flow cytometry (reference value: 93.7%). The data set is classed as functional. The conditions noted are these: NCI-H1975, 48 h, read-out: Activity.
For data set [20], the system named is NCI-H1975. Briefly: Induction of apoptosis in human NCI-H1975 cells assessed as late apoptotic cells at 500 nM after 48 hrs by Annexin V-FITC/PI staining based flow cytometry (reference value: 1.91%). The data set is classed as functional.
In data set [21] the test system is NCI-H1975. Briefly: Induction of apoptosis in human NCI-H1975 cells assessed as early apoptotic cells at 1000 nM after 48 hrs by Annexin V-FITC/PI staining based flow cytometry (reference value: 2.07%). Format: functional.
Data set [22] relates to NCI-H1975. Description: Cell cycle arrest in human NCI-H1975 cells assessed as accumulation at G2/M phase after 24 hrs by propidium iodide staining based flow cytometry. The data set is classed as functional. The gist of the method:
(§3)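 NCI-H1975 cells (2×10^5) seeded in 6-well plates overnight, then treated 24 h at 50, 100, 250 or 500 nM; 1‰ DMSO medium as control. Cells harvested, washed in cold PBS, fixed in 70% cold ethanol at −20 °C overnight, stained with PI/RNase buffer and analysed by flow cytometry. n=3.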

The test system of data set [23] is NCI-H1975. Description: Cell cycle arrest in human NCI-H1975 cells assessed as accumulation at G2/M phase at 100 to 500 nM after 24 hrs by propidium iodide staining based flow cytometry. The data set is classed as functional. The gist of the method:
as §3

A short description of data set [24]: Cmax in Sprague-Dawley rat at 30 mg/kg, po by UPLC-MS/MS analysis. The data set is classed as ADME, organism-based. Further details: dose 30 mg/kg, route oral. As to conditions: in vivo. The gist of the method: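 Four female and four male Sprague-Dawley rats, 200-220 g, fasted 12 h, then given a single oral dose of 30 mg/kg as a 0.5% CMC-Na suspension. Blood sampled at 0.083, 0.25, 0.5, 1, 2, 4, 8 and 24 h, plasma separated by centrifugation at 4000 r/min for 10 min, and analysed by UPLC–MS/MS. Parameters reported as mean ± SD, n=6.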

Data set [25] deals with PC-9. Briefly: Antitumor activity against human PC9 cells xenografted in BALB/C nude mouse assessed as decrease in tumor weight at 15 to 30 mg/kg, ip qd administered for 19 days measured for 23 days. Format: functional, organism-based. An outline of the steps:
(§4)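 Six-week-old BALB/C-nu mice given 2×10^6 PC-9 cells subcutaneously in the right flank. At tumour size ~0.2-0.4 cm³, randomised, 5 mice/group. Dosed ip daily for 19 days at 15 or 30 mg/kg, vehicle DMSO:Span-80:ddH₂O = 2:1:50; vehicle-treated control group. Tumour volume = (W²×L)/2. Tumours weighed.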

Data set [26] relates to PC-9. Briefly: Antitumor activity against human PC9 cells xenografted in BALB/C nude mouse assessed as decrease in tumor volume at 15 to 30 mg/kg, ip qd administered for 19 days measured for 23 days. The data set is classed as functional, organism-based. An outline of the steps:
as §4

The next data set deals with Mus musculus. Description: In vivo inhibition of AKT phosphorylation in tumor of BALB/C nude mouse xenografted with human PC9 cells at 15 to 30 mg/kg, ip qd administered for 19 days by immunohistochemical analysis. Format: functional, organism-based.

T1 sequence (P00533 whole entry, the tested form may be a part): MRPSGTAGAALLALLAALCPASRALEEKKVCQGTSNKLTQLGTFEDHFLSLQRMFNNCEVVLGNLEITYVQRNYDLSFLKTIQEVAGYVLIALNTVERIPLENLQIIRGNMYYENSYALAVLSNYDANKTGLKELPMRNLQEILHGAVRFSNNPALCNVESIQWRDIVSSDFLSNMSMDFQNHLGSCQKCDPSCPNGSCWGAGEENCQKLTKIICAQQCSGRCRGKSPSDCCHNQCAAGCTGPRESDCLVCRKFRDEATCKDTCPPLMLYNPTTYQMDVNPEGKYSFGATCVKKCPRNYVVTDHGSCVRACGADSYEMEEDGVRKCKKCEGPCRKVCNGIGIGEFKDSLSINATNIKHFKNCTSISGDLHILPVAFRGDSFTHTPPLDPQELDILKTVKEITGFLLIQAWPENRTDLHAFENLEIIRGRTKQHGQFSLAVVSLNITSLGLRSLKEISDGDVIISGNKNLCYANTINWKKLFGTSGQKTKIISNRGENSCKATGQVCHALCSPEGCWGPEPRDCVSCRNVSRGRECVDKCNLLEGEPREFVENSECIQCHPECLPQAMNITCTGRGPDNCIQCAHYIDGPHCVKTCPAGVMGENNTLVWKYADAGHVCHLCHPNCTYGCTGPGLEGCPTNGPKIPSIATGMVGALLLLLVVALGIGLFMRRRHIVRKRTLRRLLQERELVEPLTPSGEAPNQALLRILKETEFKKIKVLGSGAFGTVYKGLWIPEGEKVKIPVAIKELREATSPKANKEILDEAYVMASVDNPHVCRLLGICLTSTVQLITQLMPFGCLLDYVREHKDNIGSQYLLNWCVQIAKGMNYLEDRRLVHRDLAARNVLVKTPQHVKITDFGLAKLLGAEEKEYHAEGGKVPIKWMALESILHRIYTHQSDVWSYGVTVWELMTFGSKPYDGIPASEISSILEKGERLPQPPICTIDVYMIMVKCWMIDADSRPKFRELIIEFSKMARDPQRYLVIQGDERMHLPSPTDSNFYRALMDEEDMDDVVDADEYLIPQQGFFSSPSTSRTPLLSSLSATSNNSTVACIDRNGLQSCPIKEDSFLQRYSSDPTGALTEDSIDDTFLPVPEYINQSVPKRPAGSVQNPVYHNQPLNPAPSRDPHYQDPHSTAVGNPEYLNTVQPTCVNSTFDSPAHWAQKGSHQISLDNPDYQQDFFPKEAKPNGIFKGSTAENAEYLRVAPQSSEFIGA
Epidermal growth factor receptor (Homo sapiens, UniProt P00533, DEL747/DEL747-750), sequence (P00533 with tags, fused parts or gaps DEL747/DEL747-750 limits assumed): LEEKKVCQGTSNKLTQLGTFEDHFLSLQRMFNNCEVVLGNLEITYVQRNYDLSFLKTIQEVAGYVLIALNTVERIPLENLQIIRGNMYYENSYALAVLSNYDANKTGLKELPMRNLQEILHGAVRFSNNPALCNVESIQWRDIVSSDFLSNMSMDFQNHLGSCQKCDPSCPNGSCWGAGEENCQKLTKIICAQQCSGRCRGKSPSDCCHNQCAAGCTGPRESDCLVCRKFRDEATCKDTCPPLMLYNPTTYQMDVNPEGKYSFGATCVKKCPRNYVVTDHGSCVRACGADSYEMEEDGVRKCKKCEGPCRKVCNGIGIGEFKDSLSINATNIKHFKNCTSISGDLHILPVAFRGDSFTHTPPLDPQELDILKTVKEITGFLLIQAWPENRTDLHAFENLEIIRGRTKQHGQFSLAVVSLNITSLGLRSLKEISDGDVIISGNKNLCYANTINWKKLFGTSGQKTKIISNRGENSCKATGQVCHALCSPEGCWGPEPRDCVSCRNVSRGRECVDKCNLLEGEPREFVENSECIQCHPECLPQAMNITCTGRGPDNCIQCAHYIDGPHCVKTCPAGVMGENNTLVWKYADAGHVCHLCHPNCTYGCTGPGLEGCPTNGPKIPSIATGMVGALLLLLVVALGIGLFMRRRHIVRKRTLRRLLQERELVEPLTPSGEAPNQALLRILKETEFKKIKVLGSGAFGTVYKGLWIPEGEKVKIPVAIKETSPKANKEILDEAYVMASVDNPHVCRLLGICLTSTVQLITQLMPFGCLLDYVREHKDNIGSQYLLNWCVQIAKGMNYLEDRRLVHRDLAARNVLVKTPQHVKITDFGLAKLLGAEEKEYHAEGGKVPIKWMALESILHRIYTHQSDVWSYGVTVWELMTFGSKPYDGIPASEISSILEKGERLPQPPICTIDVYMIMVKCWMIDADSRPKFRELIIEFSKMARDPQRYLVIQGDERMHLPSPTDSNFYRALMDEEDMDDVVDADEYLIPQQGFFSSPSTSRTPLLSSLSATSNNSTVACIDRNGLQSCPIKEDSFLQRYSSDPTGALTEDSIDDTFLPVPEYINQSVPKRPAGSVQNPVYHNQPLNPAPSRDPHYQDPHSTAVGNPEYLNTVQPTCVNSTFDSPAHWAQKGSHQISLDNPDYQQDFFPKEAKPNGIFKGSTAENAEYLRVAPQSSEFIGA

For the molecule `COc1ccc(Nc2cc(NC(=O)c3ccccc3)ncn2)cc1`, the IC50 stood at 0.081 µM in data set [1]; 0.026 µM in [2]; 8.88 µM in the data set on NCI-H3255 [3]; 9.46 µM in the data set with A-431 [4]; 5.35 µM in the data set with HCC827 [5]; 11.4 µM in the data set on NCI-H1975 [6]. Further, the 50% inhibitory concentration (IC50) in the data set on PC-9 [7] stood at 0.66 µM.
Regarding `O=C(O)CCCC(=O)Nc1cc(N2CCOCC2)ncn1`, the concentration for half-maximal inhibition (IC50) in data set [1] was found to be 0.053 µM; in data set [2], 0.011 µM; in the data set on NCI-H3255 [3] it was 5.69 µM; in the data set with A-431 [4], 0.78 µM; in the data set with HCC827 [5] it was 1.56 µM; in the data set with NCI-H1975 [6], 1.16 µM. The molecule further came in with an IC50 with PC-9 [7] of 0.56 µM.
Take `CCOC(=O)c1ccc(Nc2cc(NC(=O)CCCC(=O)O)ncn2)cc1`: the IC50 in [1] came out at 0.048 µM; in data set [2] it was 0.021 µM.
For `COc1cccc(Nc2cc(Nc3cc(OC)ccc3OC)ncn2)c1`, the IC50 is 0.86 µM with NCI-H3255 [3]; 0.74 µM with A-431 [4]; 1.14 µM with HCC827 [5]; 0.89 µM in the data set on NCI-H1975 [6]; 0.45 µM in the data set on PC-9 [7]. The inhibition entry in data set [8] and in data set [9] was “Dose-dependent effect” each time. Also, the viability at 0.5 µM in the data set with NCI-H3255 [10] came out at 78.2%; in the data set on HCC827 [16] it was 61.8%; with NCI-H1975 [19] it was 52.5%. The Activity came to 17.6% in the data set with NCI-H3255 [11]; 10.6% in the data set on NCI-H3255 [12]; 6.35% with NCI-H3255 [13]; 13% in the data set on A-431 [14]; 14.4% with HCC827 [17]; 12.6% in the data set with HCC827 [18]. Also, the Activity is 15.5% with NCI-H1975 [20], 27.8% with NCI-H1975 [21] and “Dose-dependent effect” in the data set with NCI-H1975 [22]. In addition, the viability at 0.25 µM in the data set on HCC827 [15] came out at 61.9%. Further, the result in the data set with NCI-H1975 [23], with PC-9 [25] and with PC-9 [26] was Active. This molecule also returned a peak concentration (Cmax) in data set [24] of 1.06 µg/mL. In addition, the inhibition entry in the data set with Mus musculus was “Active”.
Regarding `O=C(O)CCCC(=O)Nc1cc(Nc2cccc(Cl)c2)ncn1`, the IC50 is over 30 µM with NCI-H3255 [3]; over 30 µM in the data set on A-431 [4]; 4.02 µM with HCC827 [5]; over 30 µM with NCI-H1975 [6]; 2 µM in the data set with PC-9 [7].
With `COc1cccc(Nc2cc(NC(=O)CCCC(=O)O)ncn2)c1`, the figures for the 50% inhibitory concentration (IC50) in data set [1] and in [2] were 0.037 µM and 0.012 µM, respectively.
